Measurements collected from several papers.
PDGFRB: Platelet-derived growth factor receptor beta (PDGFRB, Homo sapiens, UniProt P09619)
DYRK1A: Dual specificity tyrosine-phosphorylation-regulated kinase 1A (DYRK1A, Homo sapiens, UniProt Q13627)

SMILES	target	assay	setting	quantity	result
N#Cc1ccc(NC(=O)Nc2ccccc2)cc1	PDGFRB	cell-free assay, competition with immobilised ligand	25 µM	remaining binding	33%
C1=C/COCc2cc(ccc2OCCN2CCCC2)Nc2nccc(n2)-c2cccc(c2)COC/1	PDGFRB	binding	0.1 µM	remaining binding	32%
C#Cc1cc(-c2cc(Nc3nc(N[C@@H](C)c4ccc(F)cn4)ncc3Cl)n[nH]2)ccc1C=O	Homeodomain-interacting protein kinase 2 (HIPK2, Homo sapiens, UniProt Q9H2X6)	enzyme activity, inhibitor	0.2 µM	inhibition	40.4%
Brc1cc(Br)c2ccncc2c1Br	DYRK1A	enzyme activity, inhibitor, ADP detection	10 µM	inhibition	41.5%
Nc1ncnc2c1ncn2[C@@H]1O[C@H](COP(=O)(O)OP(=O)(O)O)[C@@H](O)[C@H]1O	Inositol-tetrakisphosphate 1-kinase (Homo sapiens, UniProt Q13572)	enzyme activity, substrate	–	Km	1500 nM
Cc1cc(O)c(-c2ccc([C@@H](C)CN(C)C)cc2)c2c1[nH]c(=O)c1sccc12	Microtubule-associated serine/threonine-protein kinase 3 (MAST3, Homo sapiens, UniProt O60307)	enzyme activity, inhibitor	0.1 µM	inhibition	2.4%
Cc1cc(F)cc2c(CCC(=O)N[C@@H]3C(=O)NC[C@H]3O)c(-c3ccc(F)cc3)[nH]c12	Muscarinic acetylcholine receptor M3 (CHRM3, Homo sapiens, UniProt P20309)	cell-free assay	10 µM	inhibition	0%
CN(C)CCOC(=O)COc1ccc(Cl)cc1	Alpha-1D adrenergic receptor (ADRA1D, Homo sapiens, UniProt P25100)	ligand displacement, radioligand	1 µM, cell membranes	inhibition	0%
CC(C)(C)C1CCc2c(C(=O)N/N=C/c3ccsc3)csc2C1 (centres unmarked)	DYRK1A	enzyme activity, inhibitor, ADP detection	10 µM	inhibition	23.1%
NC/C(=C\F)COc1cccc(Cn2c(=S)[nH]c(=O)c3[nH]cnc32)c1	Neuropeptide Y receptor type 2 (NPY2R, Homo sapiens, UniProt P49146)	ligand displacement, radioligand	10 µM	inhibition	< 50%
CC1(C)Oc2ccc3ccc(=O)oc3c2C/C1=N/O	DYRK1A	enzyme activity, inhibitor, ADP detection	10 µM	inhibition	38.6%
CCCCC(=O)Nc1ccc(-c2ccc3ncn(CCC)c(=O)c3c2)cn1	Ephrin type-A receptor 7 (EPHA7, Homo sapiens, UniProt Q15375)	binding, competition with immobilised ligand	0.5 µM	remaining binding	100%
Cc1nc(Sc2nc(C)nc3sc4c(c23)CCC4)c2c3c(sc2n1)CCC3	DYRK1A	enzyme activity, inhibitor, ADP detection	10 µM	inhibition	47.4%
COc1ccc2oc(-c3ccc4nc(N)oc4c3)c/c(=N\c3ccccc3NC(=O)CCN)c2c1	Dual specificity tyrosine-phosphorylation-regulated kinase 1B (DYRK1B, Homo sapiens, UniProt Q9Y463)	binding, competition with immobilised ligand	1 µM	remaining binding	102%
